A word on the MIC: it is the lowest concentration found to suppress growth. Read a high MIC as weaker potency. As a reminder, the half-life is the time needed for the level to fall by half in the phase considered. Lower therefore signals rapid decline. By LD50 is commonly meant the dose at which mortality reaches 50%. Lower therefore signals a more toxic substance. In general, Cmax refers to the peak of the concentration-time curve. What is called solubility is the dissolved amount per volume that the medium holds. High values mean much dissolved substance, low ones little dissolved substance. The AUC is concentration integrated over time. A higher AUC goes with more exposure. A word on the logD: it is lipophilicity at a set pH, counting ionised and neutral species. A lower logD goes with lower lipophilicity.

≈ marks a conversion by molar mass, not a printed value. Bounds are passed on as bounds.

These results are taken from ChEMBL document CHEMBL1126152, “Fluoronaphthyridines as antibacterial agents. 4. Synthesis and structure-activity relationships of 5-substituted-6-fluoro-7-(cycloalkylamino)-1,4-dihydro-4-oxo-1,8- naphthyridine-3-carboxylic acids” (J Med Chem, 1992).

The subject of data set [1] is Pseudomonas aeruginosa. Kind of data set: animal or person. The class given is functional. To be noted: in Mus musculus, po, read-out: PD50.
Data set [2] relates to Proteus mirabilis. Kind of data set: In vitro for antibacterial activity against Proteus mirabilis. It is filed as functional. Put shortly: (§1)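 MIC by serial 2-fold broth dilution in nutrient broth with an inoculum of 10^6 CFU/mL. Compound range was 0.0005–250 μg/mL. Plates were incubated 18 h at 37 °C. MIC was taken as the lowest concentration preventing visible growth.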

Data set [3] deals with Morganella morganii. Kind of data set: In vitro for antibacterial activity against Morganella morganii. It is filed as functional. Put shortly: as §1
For data set [4], the system named is Serratia marcescens. Kind of data set: In vitro for antibacterial activity against Serratia marcescens. The class given is functional. Put shortly:
as §1

Data set [5] has as its system Staphylococcus aureus. Kind of data set: animal or person. The class given is functional. To be noted: in Mus musculus, po, read-out: PD50.
In data set [6] the test system is Staphylococcus aureus. Kind of data set: Antibacterial activity against Staphylococcus aureus. It is filed as functional.
Data set [7] has as its system Streptococcus pneumoniae. Kind of data set: Antibacterial activity against Streptococcus pneumoniae. It is filed as functional.
In data set [8] the test system is Klebsiella pneumoniae. Briefly: In vitro for antibacterial activity against Klebsiella pneumoniae. It is filed as functional. A digest of the protocol:
as §1

The test system of data set [9] is Bacteroides fragilis. Kind of data set: In vitro for antibacterial activity against […]. It is filed as functional. Put shortly:
as §1

The nature of data set [10]: % dose recovered in mouse urine. To be noted: % recovery.
Data set [11] has as its system Enterococcus faecalis. Briefly: In vitro for antibacterial activity against Enterococcus faecalis. It is filed as functional. Put shortly:
as §1

The species named for data set [12] is Mus musculus. The settings on record: in vivo.
The subject of data set [13] is Escherichia coli. Kind of data set: In vitro for antibacterial activity against Escherichia coli. The class given is functional. Put shortly: as §1
Data set [14] relates to Enterobacter cloacae. Kind of data set: In vitro for antibacterial activity against Enterobacter cloacae. It is filed as functional.
The test system of data set [15] is Pseudomonas aeruginosa. Briefly: In vitro for antibacterial activity against Pseudomonas aeruginosa. The class given is functional. A digest of the protocol: as §1
A short description of data set [16]: in vivo. The settings on record: mouse, plasma, T1/2.
Data set [17] is described as follows: Lethal dose was determined in OF1-strain female Swiss mice after intra venous administration of the drug. To be noted: mouse, in vivo, iv.
The nature of data set [18]: Lethal dose was determined in OF1-strain female Swiss mice after oral administration of the drug. To be noted: mouse, in vivo.
Data set [19] concerns Escherichia coli. Kind of data set: Compound was tested for […] against Escherichia coli A 15119 after oral administration of drug in mice, value in the parenthesis indicates 95% confidence limits. The class given is functional. The settings on record: read-out: PD50. Put shortly: (§2)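 Mouse protection test against systemic infection. Compound was dissolved in sterile water and given orally to female OF1-strain Swiss mice weighing 18–25 g, with five mice per group.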

Data set [20] relates to Streptococcus pneumoniae. Briefly: Compound was tested for efficacy on systemic infection against Streptococcus pneumoniae A 9585 after oral administration of drug in mice, value in the parenthesis indicates 95% confidence limits.
Data set [21] in a line: in vivo. The settings on record: mouse, plasma.
Data set [22] concerns Pseudomonas aeruginosa. Kind of data set: Compound was tested for […] against Pseudomonas aeruginosa A 9843 after oral administration of drug in mice, value in the parenthesis indicates 95% confidence limits. It is filed as functional. To be noted: read-out: PD50. Put shortly: as §2
A short description of data set [23]: Solubility was measured at PH - 7.2 buffer.
For data set [24], the species on record is Mus musculus. The settings on record: in vivo. The source holds these as a separate data set.
The subject of data set [25] is Escherichia coli. Kind of data set: Compound was tested for […] against Escherichia coli A 15119 after oral administration of drug in mice. To be noted: read-out: PD50. It is filed as functional. Put shortly:
as §2

The nature of data set [26]: Partition coefficient (logD). To be noted: octanol/water.
The test system of data set [27] is Streptococcus pneumoniae. Kind of data set: animal or person. It is filed as functional. The settings on record: in Mus musculus, po, read-out: PD50.
Data set [28] relates to Staphylococcus. Briefly: Compound was tested for […] against Staphylococcus aureus A 15090 after oral administration of drug in mice. The class given is functional. To be noted: read-out: PD50. A digest of the protocol: as §2

As to `O=C(O)c1cn(-c2ccc(F)cc2F)c2nc(N3CC4CC3CN4)c(F)cc2c1=O` (stereo unspecified), the ED50 in data set [1] came to 2.7 mg/kg; in [5], 9.5 mg/kg. In addition, the MIC in data set [2] was determined as 0.03 µg/mL (≈ 0.0721 µM); in data set [3], 0.06 µg/mL (≈ 0.144 µM); in data set [4], 0.06 µg/mL (≈ 0.144 µM); in [6], 0.016 µg/mL (≈ 0.0384 µM); in data set [7], 0.25 µg/mL (≈ 0.6 µM); in data set [8] it was 0.008 µg/mL (≈ 0.0192 µM). The MIC in data set [9] came to 1 µg/mL (≈ 2.4 µM); in data set [11], 0.5 µg/mL (≈ 1.2 µM); in data set [13], 0.004 µg/mL (≈ 0.00961 µM); in data set [14], 0.016 µg/mL (≈ 0.0384 µM); in data set [15] it was 0.25 µg/mL (≈ 0.6 µM). This compound also registered a dose excreted in data set [10] of 7%. The compound also yielded a T1/2 in [12] of 1.48 h. Also, in data set [16], the half-life came out at 1.72 h.
In the case of `CC(C)(C)n1cc(C(=O)O)c(=O)c2cc(F)c(N3CC4CC3CN4)nc21` (stereo unspecified), the median lethal dose (LD50) in [17] is 303 mg/kg; in data set [18], 5000 mg/kg. In addition, the minimal inhibitory concentration (MIC) is 0.06 µg/mL (≈ 0.166 µM) in data set [2]; 0.06 µg/mL (≈ 0.166 µM) in data set [3]; 0.06 µg/mL (≈ 0.166 µM) in data set [4]; 0.003 µg/mL (≈ 0.00832 µM) in data set [6]; 0.13 µg/mL (≈ 0.361 µM) in [7]; 0.02 µg/mL (≈ 0.0555 µM) in data set [8]. The minimal inhibitory concentration (MIC) in data set [9] amounted to 4 µg/mL (≈ 11.1 µM); in [11], 0.5 µg/mL (≈ 1.39 µM); in [13], 0.008 µg/mL (≈ 0.0222 µM); in data set [14] it was 0.02 µg/mL (≈ 0.0555 µM); in data set [15], 0.25 µg/mL (≈ 0.694 µM). For the same compound, the ED50 worked out at 1.6 mg/kg in [5], 1.8 mg/kg in data set [19] and 4.7 mg/kg in [22]. The PD50 in data set [20] is 29.7 mg/kg. In [21], this compound registered a maximum concentration (Cmax) of 10000 ng/mL. Further, in data set [10], the dose excreted is 34%. Moreover, the solubility in [23] came out at 80 µg/mL (≈ 222 µM). Also, the T1/2 in data set [12] is 1.58 h. In addition, the half-life in [16] was 1.6 h.
As for `CN[C@H]1CCN(c2nc3c(c(C)c2F)c(=O)c(C(=O)O)cn3-c2ccc(F)cc2F)C1`, the ED50 in data set [1] was found to be 1.8 mg/kg; in data set [5], 1.8 mg/kg; in data set [25] it was 2.7 mg/kg; in data set [27], 4.1 mg/kg. Also, the LD50 in data set [17] worked out at 94 mg/kg; in data set [18], 2500 mg/kg. In addition, the MIC in data set [2] was determined as 0.13 µg/mL (≈ 0.301 µM); in data set [3] it was 0.06 µg/mL (≈ 0.139 µM); in data set [4], 0.25 µg/mL (≈ 0.578 µM); in data set [6], 0.008 µg/mL (≈ 0.0185 µM); in data set [7], 0.06 µg/mL (≈ 0.139 µM); in data set [8], 0.016 µg/mL (≈ 0.037 µM). Moreover, the minimum inhibitory concentration (MIC) came out at 2 µg/mL (≈ 4.63 µM) in [9]; 0.25 µg/mL (≈ 0.578 µM) in data set [11]; 0.016 µg/mL (≈ 0.037 µM) in data set [13]; 0.03 µg/mL (≈ 0.0694 µM) in data set [14]; 1 µg/mL (≈ 2.31 µM) in data set [15]. In data set [24], this compound came in with an AUC of 32000 ng·h/mL. Besides, the solubility in data set [23] was 10 µg/mL (≈ 23.1 µM). Besides, in data set [26], the pH-dependent lipophilicity (logD) was found to be 1.38.
`O=C(O)c1cn(C2CC2)c2nc(N3CCNCC3)c(F)cc2c1=O`: the ED50 in [1] was 3.6 mg/kg; in data set [25], 0.4 mg/kg; in data set [28], 7 mg/kg. For the same compound, the MIC stood at 0.25 µg/mL (≈ 0.752 µM) in data set [2]; 0.06 µg/mL (≈ 0.181 µM) in [3]; 0.25 µg/mL (≈ 0.752 µM) in [4]; 0.25 µg/mL (≈ 0.752 µM) in [6]; 0.06 µg/mL (≈ 0.181 µM) in [8]; 8 µg/mL (≈ 24.1 µM) in data set [11]. The MIC in [13] was determined as 0.03 µg/mL (≈ 0.0903 µM); in data set [14] it was 0.06 µg/mL (≈ 0.181 µM); in data set [15], 0.5 µg/mL (≈ 1.5 µM).
Take `O=C(O)c1cn(C2CC2)c2cc(N3CCNCC3)c(F)cc2c1=O` [CIPROFLOXACIN]: the ED50 was 2.6 mg/kg in data set [1], 1.2 mg/kg in data set [25], 8 mg/kg in [28] and above 50 mg/kg in data set [27]. For the same compound, the minimal inhibitory concentration (MIC) in data set [4] came out at 0.03 µg/mL (≈ 0.0905 µM); in data set [6], 0.13 µg/mL (≈ 0.392 µM); in data set [7], 0.25 µg/mL (≈ 0.754 µM); in [8], 0.06 µg/mL (≈ 0.181 µM); in data set [9], 4 µg/mL (≈ 12.1 µM); in [11], 0.5 µg/mL (≈ 1.51 µM).
As to `NC1CCN(c2nc3c(cc2F)c(=O)c(C(=O)O)cn3-c2ccc(F)cc2F)C1` (stereo unspecified) [TOSUFLOXACIN], the ED50 in [1] is 2.9 mg/kg; in data set [25], 1.8 mg/kg; in data set [28], 2.1 mg/kg; in [27], 11.4 mg/kg. For the same compound, the values for the median lethal dose (LD50) in data set [17] and in data set [18] were 81 mg/kg and 2500 mg/kg, respectively. Also, the MIC in [2] was 0.03 µg/mL (≈ 0.0742 µM); in data set [3], 0.06 µg/mL (≈ 0.148 µM); in data set [4], 0.13 µg/mL (≈ 0.322 µM); in data set [6], 0.016 µg/mL (≈ 0.0396 µM); in data set [7] it was 0.06 µg/mL (≈ 0.148 µM); in data set [8] it was 0.016 µg/mL (≈ 0.0396 µM). Further, the minimum inhibitory concentration (MIC) worked out at 1 µg/mL (≈ 2.47 µM) in data set [9]; 0.25 µg/mL (≈ 0.618 µM) in [11]; 0.004 µg/mL (≈ 0.00989 µM) in data set [13]; 0.03 µg/mL (≈ 0.0742 µM) in data set [14]; 0.25 µg/mL (≈ 0.618 µM) in data set [15]. In data set [23], this compound had a solubility of 20 µg/mL (≈ 49.5 µM). The compound also came in with a logD in data set [26] of 0.1. The compound further yielded a T1/2 in data set [12] of 1.38 h. In data set [16], this compound registered a half-life of 2.4 h.
